Legend:
Type in all cases: functional
[1] = system: Malme-3M; assay: Cytotoxicity against human MALME-3M cells assessed as cell growth at 10 uM after 48 hrs by sulforhodamine B assay; details: read-out: Activity
[2] = system: SF-268; assay: Cytotoxicity against human SF268 cells assessed as cell growth at 100 uM after 48 hrs by sulforhodamine B assay; details: SF-268, 48 h, read-out: Activity
[3] = system: MOLT-4; assay: Growth inhibition of human MOLT4 cells after 48 hrs by sulforhodamine B assay; details: MOLT-4, 48 h
Outline: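 Leukemia suspension lines were grown in RPMI 1640 with 5% FBS and 2 mM L-glutamine and plated at 5000–40,000 cells/well with 24 h preincubation. They were treated at 0.01, 0.1, 1, 10 and 100 µM (DMSO stock) for 48 h at 37 °C. Settled cells were fixed with 80% TCA (16% final) and stained with 0.4% SRB in 1% acetic acid, then read at 515 nm. GI50 was calculated against time-zero and control wells.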

[4] = system: DU-145; assay: Growth inhibition of human DU145 cells after 48 hrs by sulforhodamine B assay; details: DU-145, 48 h; for CC50: read-out: LC50 (the source's name)
Outline: (§1)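 Adherent NCI-60 lines were grown in RPMI 1640 with 5% FBS and 2 mM L-glutamine, plated at 5000–40,000 cells/well and preincubated 24 h. They were then exposed to five concentrations (0.01–100 µM, from a DMSO stock) for 48 h at 37 °C, 5% CO2. Cells were fixed with cold TCA (10% final, 60 min, 4 °C) and stained with 0.4% SRB. Dye was solubilized in 10 mM Tris base and A515 read. GI50 was derived from time-zero, control and treated absorbances.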

[5] = system: OVCAR-4; assay: Cytotoxicity against human OVCAR4 cells assessed as cell growth at 0.01 uM after 48 hrs by sulforhodamine B assay; details: OVCAR-4, 48 h, read-out: Activity
[6] = system: CCRF-CEM; assay: Cytotoxicity against human CCRF-CEM cells assessed as cell growth at 10 uM after 48 hrs by sulforhodamine B assay; details: read-out: Activity
Outline: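 CCRF-CEM suspension leukemia cells in RPMI 1640 with 5% FBS and 2 mM L-glutamine, plated 24 h before dosing. Five concentrations (0.01–100 µM) were applied from a DMSO stock for 48 h at 37 °C. Settled cells were fixed with 80% TCA (final 16%) and stained with SRB, with read-out at 515 nm. Percent growth was derived from time-zero and control absorbances.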

[7] = Cytotoxicity against human Hs 578T cells assessed as cell growth at 100 uM after 48 hrs by sulforhodamine B assay; details: read-out: Activity
[8] = system: SNB-75; assay: Cytotoxicity against human SNB75 cells assessed as cell growth at 1 uM after 48 hrs by sulforhodamine B assay; details: SNB-75, 48 h, read-out: Activity
[9] = system: UACC-62; assay: Cytotoxicity against human UACC62 cells assessed as cell growth at 10 uM after 48 hrs by sulforhodamine B assay; details: UACC-62, 48 h, read-out: Activity
[10] = system: SR; assay: Cytotoxicity against human SR cells assessed as cell growth at 0.1 uM after 48 hrs by sulforhodamine B assay; details: read-out: Activity
[11] = system: UACC-257; assay: Growth inhibition of human UACC257 cells after 48 hrs by sulforhodamine B assay; details: UACC-257, 48 h; for CC50: read-out: LC50 (the source's name); outline: as §1
[12] = Growth inhibition of human Hs 578T cells after 48 hrs by sulforhodamine B assay; details: for CC50: read-out: LC50 (the source's name); outline: as §1
[13] = system: HCT-15; assay: Cytotoxicity against human HCT15 cells assessed as cell growth at 0.1 uM after 48 hrs by sulforhodamine B assay; details: HCT-15, 48 h, read-out: Activity
Outline: (§2)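 Five-dose NCI panel run at 0.01, 0.1, 1, 10 and 100 µM. Cells were in RPMI 1640 with 5% FBS and 2 mM L-glutamine, seeded at 5000–40,000 cells/well and pre-incubated 24 h. Drug was diluted from a DMSO stock into medium with 50 µg/ml gentamicin. Exposure was 48 h at 37 °C, 5% CO2. Cells were fixed with cold TCA and stained with 0.4% SRB, read at 515 nm. Percent growth came from time-zero, control and test absorbances.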

[14] = system: KM12; assay: Cytotoxicity against human KM12 cells assessed as cell growth at 0.01 uM after 48 hrs by sulforhodamine B assay; details: KM12, 48 h, read-out: Activity
[15] = system: MDA-MB-231; assay: Cytotoxicity against human MDA-MB-231 cells assessed as cell growth at 0.01 uM after 48 hrs by sulforhodamine B assay; details: MDA-MB-231, 48 h, read-out: Activity
[16] = system: SK-MEL-2; assay: Cytotoxicity against human SK-MEL-2 cells assessed as cell growth at 10 '-5 M after 48 hrs by sulforhodamine B assay; details: SK-MEL-2, 48 h, read-out: Activity
[17] = system: M14; assay: Cytotoxicity against human M14 cells assessed as cell growth at 100 uM after 48 hrs by sulforhodamine B assay; details: M14, 48 h, read-out: Activity
[18] = system: SF-268; assay: Cytotoxicity against human SF268 cells assessed as cell growth at 10 uM after 48 hrs by sulforhodamine B assay; details: SF-268, 48 h, read-out: Activity
[19] = system: U-251; assay: Cytotoxicity against human U251 cells assessed as cell growth at 1 uM after 48 hrs by sulforhodamine B assay; details: U-251, 48 h, read-out: Activity
[20] = system: UO-31; assay: Cytotoxicity against human UO31 cells assessed as cell growth at 1 uM after 48 hrs by sulforhodamine B assay; details: UO-31, 48 h, read-out: Activity
[21] = system: MCF7; assay: Growth inhibition of human MCF7 cells after 48 hrs by sulforhodamine B assay; details: MCF7, 48 h; for CC50: read-out: LC50 (the source's name); outline: as §1
[22] = system: OVCAR-3; assay: Cytotoxicity against human OVCAR3 cells assessed as cell growth at 0.1 uM after 48 hrs by sulforhodamine B assay; details: OVCAR-3, 48 h, read-out: Activity
[23] = system: OVCAR-4; assay: Cytotoxicity against human OVCAR4 cells assessed as cell growth at 100 uM after 48 hrs by sulforhodamine B assay; details: OVCAR-4, 48 h, read-out: Activity
[24] = system: COLO 205; assay: Cytotoxicity against human COLO205 cells assessed as cell growth at 0.1 uM after 48 hrs by sulforhodamine B assay; details: COLO 205, 48 h, read-out: Activity
Outline: (§3)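 NCI-60 five-dose screen. Cells were grown in RPMI 1640 with 5% FBS and 2 mM L-glutamine and preincubated 24 h. Compound (DMSO stock) was tested at 0.01, 0.1, 1, 10 and 100 µM for 48 h at 37 °C. Cells were fixed in situ with cold TCA (final 10%) and stained with 0.4% SRB. A515 was read, and percent growth was calculated against time-zero and control plates.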

[25] = system: HT-29; assay: Cytotoxicity against human HT-29 cells assessed as cell growth at 0.1 uM after 48 hrs by sulforhodamine B assay; details: HT-29, 48 h, read-out: Activity; outline: as §2
[26] = system: CAKI-1; assay: Cytotoxicity against human Caki1 cells assessed as cell growth at 10 uM after 48 hrs by sulforhodamine B assay; details: CAKI-1, 48 h, read-out: Activity; outline: as §3

Cc1ccc2nc(Nc3c(C)cccc3C)sc2c1
growth at 10 µM [1]: 45% | growth at 100 µM [2]: 34% | GI50 [3]: > 100 µM | LC50 [3]: > 100 µM | TGI [3]: > 100 µM | GI50 [4]: > 100 µM | TGI [4]: > 100 µM | CC50 [4]: > 100 µM | growth at 0.01 µM [5]: 97% | growth at 10 µM [6]: 58% | growth at 100 µM [7]: 27% | growth at 1 µM [8]: 52% | growth at 10 µM [9]: 23% | growth at 0.1 µM [10]: 99% | GI50 [11]: > 100 µM | TGI [11]: > 100 µM | CC50 [11]: > 100 µM | GI50 [12]: 3.84 µM | TGI [12]: > 100 µM | CC50 [12]: > 100 µM | growth at 0.1 µM [13]: 98% | growth at 0.01 µM [14]: 101% | growth at 0.01 µM [15]: 85% | growth at 10 µM [16]: 34.6% | growth at 100 µM [17]: 53% | growth at 10 µM [18]: 64% | growth at 1 µM [19]: 80% | growth at 1 µM [20]: 73% | GI50 [21]: 1.2 µM | TGI [21]: > 100 µM | CC50 [21]: > 100 µM | growth at 0.1 µM [22]: 108% | growth at 100 µM [23]: 77% | growth at 0.1 µM [24]: 112% | growth at 0.1 µM [25]: 92% | growth at 10 µM [26]: 27%

Clc1cccc(Cl)c1Nc1nc2cccc(Cl)c2s1
growth at 10 µM [1]: -84% | growth at 100 µM [2]: -56% | GI50 [3]: 1.05 µM | LC50 [3]: > 100 µM | TGI [3]: 3.75 µM | GI50 [4]: 1.41 µM | TGI [4]: 2.75 µM | CC50 [4]: 5.39 µM | growth at 0.01 µM [5]: 94% | growth at 10 µM [6]: -34% | growth at 100 µM [7]: -17% | growth at 1 µM [8]: 46% | growth at 10 µM [9]: -85% | growth at 0.1 µM [10]: 101% | GI50 [11]: 1.35 µM | TGI [11]: 3.1 µM | CC50 [11]: 7.09 µM | GI50 [12]: 0.938 µM | TGI [12]: 3.49 µM | CC50 [12]: > 100 µM | growth at 0.1 µM [13]: 99% | growth at 0.01 µM [14]: 99% | growth at 0.01 µM [15]: 92% | growth at 10 µM [16]: -52.7% | growth at 100 µM [17]: -56% | growth at 10 µM [18]: -87% | growth at 1 µM [19]: 68% | growth at 1 µM [20]: 26% | GI50 [21]: 0.811 µM | TGI [21]: 2.24 µM | CC50 [21]: 5.37 µM | growth at 0.1 µM [22]: 97% | growth at 100 µM [23]: -87% | growth at 0.1 µM [24]: 94% | growth at 0.1 µM [25]: 96% | growth at 10 µM [26]: -90%

From ChEMBL document CHEMBL2040734, “Benzothiazoles: search for anticancer agents” (2012)
